Reference: ChEMBL document CHEMBL1127424, “7-azetidinylquinolones as antibacterial agents. 2. Synthesis and biological activity of 7-(2,3-disubstituted-1-azetidinyl)-4-oxoquinoline- and -1,8-naphthyridine-3-carboxylic acids. Properties and structure-activity relationships of quinolones with an azetidine moiety” (J Med Chem, 1994)
In brackets after ≈: the same amount, converted by molar mass.

Key:
Staphylococcus aureus = assay: In vitro minimum inhibitory concentration for Staphylococcus aureus ATCC 25178; type: functional
Outline: (§1)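 Serial 2-fold agar dilution in Mueller Hinton medium, run alongside a reference quinolone. Inoculum adjusted to 10⁸ cfu/mL; compound range 0.007–16 μg/mL.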

Pseudomonas aeruginosa = assay: In vitro minimum inhibitory concentration for Pseudomonas aeruginosa ATCC 10145; type: functional; outline: as §1
[1] = Dissociation constant (pKa); type: physicochemical; details: read-out: pKa2
Outline: (§2)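 Spectrophotometric titration at 20 ± 1 °C, 0.1 M ionic strength, pH varied with H2SO4 or NaOH made up in the compound stock. Absorbance followed at compound-specific wavelengths chosen from 200–400 nm scans. pKa1 and pKa2 taken as the inflection points of the two-step absorbance vs pH curve.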

Enterobacter cloacae = assay: In vitro minimum inhibitory concentration for Enterobacter cloacae ATCC 23355; type: functional
[2] = HPLC capacity factor (k'); type: ADME
Outline: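 Ion-pair reversed-phase HPLC on ODS-2 (10 μm) at 45 °C. Mobile phase: 10 mM sodium heptanesulfonate plus 50 mM KH2PO4 (pH 3.5)–methanol 45:55, 1 mL/min. Samples at 100 μg/mL in DMF, injected in duplicate, UV 280 nm. k' = (tR − t0)/t0.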

Enterococcus faecalis [3] = assay: In vitro minimum inhibitory concentration for Streptococcus faecalis ATCC 10541; type: functional; outline: as §1
[4] = AUC (0-4 hr) ug/ml/h; type: ADME, cell-free; design: time < 4 hr; concentration or dose not given beside the values; details: plasma
Outline: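 Mice dosed once orally at 50 mg/kg; blood taken from groups of six mice at 0.5, 1, 2 and 4 h. Serum drug assayed by disk agar diffusion bioassay (Bacillus subtilis ATCC 6633 on Seed Agar, 37 °C, 18 h), giving total activity.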

Mus musculus [5] = assay: Evaluation of efficacy on systemic infections Pseudomonas aeruginosa HS-116, after oral administration in mice; type: functional
Outline: (§3)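 Single oral dose given immediately after infection, one of four doses per group, chosen from in vitro activity. Survival scored after one week. ED50 (total mg/kg protecting 50%) interpolated from survival rates.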

[6] = Measured ionization constant (pKa); type: physicochemical; details: read-out: pKa1; outline: as §2
[7] = tested on: Staphylococcus epidermidis; assay: In vitro minimum inhibitory concentration for Staphylococcus epidermidis ATCC 155-1; type: functional; outline: as §1
Bacillus subtilis = assay: In vitro minimum inhibitory concentration for Bacillus subtilis ATCC 6633; type: functional; outline: as §1
Morganella morganii = assay: In vitro minimum inhibitory concentration for Morganella morganii ATCC 8019; type: functional; outline: as §1
Mus musculus [8] = assay: Evaluation of efficacy on systemic infections Staphylococcus aureus HS-93, after oral administration in mice; type: functional; outline: as §3
Bacillus cereus = assay: In vitro minimum inhibitory concentration for Bacillus cereus ATCC 11778; type: functional; outline: as §1
[9] = Solubility (buffer pH 7.4); type: physicochemical; details: read-out: S
Outline: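 Excess solid shaken in 0.05 M phosphate buffer pH 7.4 for 24 h at 25 °C. Suspension filtered through 0.22 μm, discarding the first portion. Filtrate diluted in 0.1 N HCl or 0.1 N NaOH and read by UV at the compound's absorbance maximum.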

Escherichia coli [10] = assay: In vitro minimum inhibitory concentration for Escherichia coli ATCC 10799; type: functional; outline: as §1
Proteus vulgaris = assay: In vitro minimum inhibitory concentration for Proteus vulgaris ATCC 8427; type: functional; outline: as §1
Klebsiella pneumoniae = assay: In vitro minimum inhibitory concentration to inhibit Klebsiella pneumoniae ATCC 10031; type: functional; outline: as §1
Mus musculus [11] = assay: Evaluation of efficacy on systemic infections Escherichia coli HM-42, after oral administration in mice; type: functional; outline: as §3
Escherichia coli [12] = assay: In vitro minimum inhibitory concentration to inhibit Escherichia coli ATCC 10799; type: functional
Outline: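 Serial 2-fold agar dilution on Mueller Hinton medium, run alongside 1b as comparator. Inoculum adjusted to 10⁸ cfu/mL; compound range 0.007 to 16 μg/mL. Incubated 37 °C for 18 h. MIC taken as the lowest concentration preventing visible growth.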

Enterococcus faecalis [13] = assay: microbe, parasite or virus in culture; details: ATCC 10541

Row | MIC (Staphylococcus aureus) [µg/mL] | MIC (Pseudomonas aeruginosa) [µg/mL] | pKa [1] | MIC (Enterobacter cloacae) [µg/mL] | Log k' [2] | MIC (Enterococcus faecalis [3]) [µg/mL] | AUC [4] [ng·h/mL] | pKa [6] | MIC [7] [µg/mL] | MIC (Bacillus subtilis) [µg/mL] | MIC (Morganella morganii) [µg/mL] | MIC (Bacillus cereus) [µg/mL] | solubility [9] [µg/mL] | MIC (Proteus vulgaris) [µg/mL] | MIC (Klebsiella pneumoniae) [µg/mL] | Structure (SMILES) | ED50 (Mus musculus [5]) [mg/kg] | ED50 (Mus musculus [8]) [mg/kg] | ED50 (Mus musculus [11]) [mg/kg] | other results
1 | 0.25 (≈ 0.696 µM) | 4 (≈ 11.1 µM) | 7.9 | 0.5 (≈ 1.39 µM) | 0.668 | 4 (≈ 11.1 µM) | 12100 | 6.29 | 0.12 (≈ 0.334 µM) | 0.06 (≈ 0.167 µM) | 0.5 (≈ 1.39 µM) | 0.5 (≈ 1.39 µM) | 96.3 (≈ 268 µM) | 0.5 (≈ 1.39 µM) | 0.06 (≈ 0.167 µM) | C[C@@H]1[C@@H](N(C)C)CN1c1cc2c(cc1F)c(=O)c(C(=O)O)cn2C1CC1 | 135 | 62.1 | 4.5 | MIC (Escherichia coli [10]): 0.5 µg/mL (≈ 1.39 µM)
2 | 0.03 (≈ 0.082 µM) | 0.12 (≈ 0.328 µM) | 8.47 | 0.03 (≈ 0.082 µM) | 0.1361 | 0.06 (≈ 0.164 µM) | 5200 | 6.04 | 0.03 (≈ 0.082 µM) | 0.03 (≈ 0.082 µM) | 0.03 (≈ 0.082 µM) | 0.03 (≈ 0.082 µM) | 12 (≈ 32.8 µM) | 0.03 (≈ 0.082 µM) | 0.007 (≈ 0.0191 µM) | C[C@H]1[C@H](N)CN1c1c(F)cc2c(=O)c(C(=O)O)cn(C3CC3)c2c1Cl | 38 | 9.6 | 2.8 | MIC (Escherichia coli [10]): 0.007 µg/mL (≈ 0.0191 µM)
3 | 0.25 (≈ 0.741 µM) | 1 (≈ 2.96 µM) | – | 0.06 (≈ 0.178 µM) | 0.0145 | 1 (≈ 2.96 µM) | – | – | 0.12 (≈ 0.356 µM) | 0.06 (≈ 0.178 µM) | 0.06 (≈ 0.178 µM) | 0.25 (≈ 0.741 µM) | – | 0.25 (≈ 0.741 µM) | 0.015 (≈ 0.0445 µM) | CCn1cc(C(=O)O)c(=O)c2cc(F)c(N3C[C@@H](N)[C@@H]3C)c(F)c21 | 56.3 | 5.1 | 4 | MIC (Escherichia coli [12]): 0.12 µg/mL (≈ 0.356 µM)
4 | – | – | 8.14 | – | 0.584 | – | – | 6 | – | – | – | – | 58 (≈ 160 µM) | – | – | CN(C)C1CN(c2c(F)cc3c(=O)c(C(=O)O)cn(C4CC4)c3c2F)C1 | – | – | – | –
5 | – | – | 8.12 | – | 0.604 | – | – | 6.05 | – | – | – | – | 23.6 (≈ 62.5 µM) | – | – | CN(C)C1(C)CN(c2c(F)cc3c(=O)c(C(=O)O)cn(C4CC4)c3c2F)C1 | – | – | – | –
6 | – | – | 8.65 | – | 0.0875 | – | – | 6.47 | – | – | – | – | 0.7 (≈ 2.03 µM) | – | – | CNC1(C)CN(c2cc3c(cc2F)c(=O)c(C(=O)O)cn3C2CC2)C1 | – | – | – | –
7 | – | – | 8.44 | – | 0.039 | – | – | 6.18 | – | – | – | – | 1.7 (≈ 4.87 µM) | – | – | CNC1CN(c2c(F)cc3c(=O)c(C(=O)O)cn(C4CC4)c3c2F)C1 | – | – | – | –
8 | – | – | 8.58 | – | 0.1055 | – | – | 6.26 | – | – | – | – | 0.5 (≈ 1.38 µM) | – | – | CNC1(C)CN(c2c(F)cc3c(=O)c(C(=O)O)cn(C4CC4)c3c2F)C1 | – | – | – | –
9 | – | – | 8.57 | – | 0.0996 | – | – | 6.2 | – | – | – | – | – | – | – | CCNC1CN(c2c(F)cc3c(=O)c(C(=O)O)cn(C4CC4)c3c2F)C1 | – | – | – | –

Row | Structure (SMILES) | MIC (Staphylococcus aureus) [µg/mL] | MIC (Pseudomonas aeruginosa) [µg/mL] | pKa [1] | MIC (Enterobacter cloacae) [µg/mL] | Log k' [2] | MIC (Enterococcus faecalis [3]) [µg/mL] | AUC [4] [ng·h/mL] | pKa [6] | MIC [7] [µg/mL] | MIC (Bacillus subtilis) [µg/mL] | MIC (Morganella morganii) [µg/mL] | MIC (Bacillus cereus) [µg/mL] | solubility [9] [µg/mL] | MIC (Proteus vulgaris) [µg/mL] | MIC (Klebsiella pneumoniae) [µg/mL] | ED50 (Mus musculus [5]) [mg/kg] | ED50 (Mus musculus [8]) [mg/kg] | ED50 (Mus musculus [11]) [mg/kg] | other results
10 | O=C(O)c1cn(C2CC2)c2cc(N3CCNCC3)c(F)cc2c1=O [CIPROFLOXACIN] | 0.25 (≈ 0.754 µM) | 0.12 (≈ 0.362 µM) | – | – | – | – | 2300 | – | 0.5 (≈ 1.51 µM) | 0.06 (≈ 0.181 µM) | 0.06 (≈ 0.181 µM) | 0.25 (≈ 0.754 µM) | – | 0.06 (≈ 0.181 µM) | – | 70.3 | 45.1 | 3 | MIC (Enterococcus faecalis [13]): 0.5 µg/mL (≈ 1.51 µM)
